MT1-MMP txn act: MT1-MMP promoter reporter activation – cell-based, luciferase luminescence, primary screen; hit rate 0.16% among 86,000; activation factor at 10 µM; HT1080 MT1-MMP promoter luciferase reporter, overnight; hits give high values; AID 750, 2007;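 active = activation factor of at least 2 for MT1-MMP transcription at 10 µM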
HEK293 NFkB inh: inhibitors of PMA/ionomycin-induced NF-kB reporter, primary screen, antigen receptor NF-kB inhibitor project, cell-based, HEK-293 luciferase reporter, luminescence. inhibition, % at 3 µM. hit rate 0.21% among 62,000. HEK-293 NF-kB luciferase reporter;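 active = inhibition above the mean of all tested compounds plus 3 SD, cut at about 40% in these data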;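 also: 0% = stimulated DMSO wells and 100% = 10 µM reference inhibitor 5653914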
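System: NF-kB luciferase reporter HEK-293 cells | Replication: Single test | Control set: DMSO vs reference inhibitor | Evaluation: % inhibition | Schedule: 1 h pretreatment, 16 h stimulation, 37 °C | Probe or stimulus: PMA with ionomycin | Compound dosing: One dose, 3 µM | Detection: Luciferase luminescence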
SF-1 act: activators of human SF-1, primary screen, cell-based, CHO-K1, Gal4-SF-1 LBD, luciferase luminescence | Steroidogenic factor 1 (Homo sapiens), Q13285 | CHO-K1 Gal4-SF-1 LBD luciferase reporter; % increase over DMSO SF-1-specific signal | activation, % at 10 µM | hit rate 1.9% among 65,000 | AID 522, 2006;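 active = activation above the mean activation of all tested compounds plus 3 SD, cut at about 50% in these data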
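Test system: transient Gal4-SF-1 LBD reporter, CHO-K1; Amount: 4,000 CHO-K1 cells per well; Doses: 10 µM only; Timing: compound exposure 20 h at 37 °C; Signal: luciferase light emission; Read-out basis: percent activation relative to DMSO median and mock-transfected background; Control set: DMSO negative control and −SF1 background wells; Replicates: one test per compound.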
Jurkat viability: cytotoxicity toward Jurkat T cells, primary screen, cytotoxicity control, cell-based, Jurkat E6.1, 60K MLSMR library. Jurkat E6.1 viability, ATP luminescence, 48 h. inhibition, % at 4 µM. hit rate 1.2% among 56,000;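 active = inhibition above the mean inhibition of all tested compounds plus 3 SD, cut at about 28% in these data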
RORA act: activators of orphan receptor RORA, primary screen, cell-based, luminescence | CHO-K1 Gal4-RORA LBD luciferase reporter; percent increase over mock-subtracted basal signal | activation, % at 10 µM | hit rate 1.5% among 65,000;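 active = activation above the mean of all tested compounds plus 3 SD, cut at about 49% in these data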;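 also: 0% = DMSO-treated RORA cells and 100% = added signal equal to DMSO minus mock-transfected cells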
Target sequence (P35398 whole entry, looked up, the tested form may be a part): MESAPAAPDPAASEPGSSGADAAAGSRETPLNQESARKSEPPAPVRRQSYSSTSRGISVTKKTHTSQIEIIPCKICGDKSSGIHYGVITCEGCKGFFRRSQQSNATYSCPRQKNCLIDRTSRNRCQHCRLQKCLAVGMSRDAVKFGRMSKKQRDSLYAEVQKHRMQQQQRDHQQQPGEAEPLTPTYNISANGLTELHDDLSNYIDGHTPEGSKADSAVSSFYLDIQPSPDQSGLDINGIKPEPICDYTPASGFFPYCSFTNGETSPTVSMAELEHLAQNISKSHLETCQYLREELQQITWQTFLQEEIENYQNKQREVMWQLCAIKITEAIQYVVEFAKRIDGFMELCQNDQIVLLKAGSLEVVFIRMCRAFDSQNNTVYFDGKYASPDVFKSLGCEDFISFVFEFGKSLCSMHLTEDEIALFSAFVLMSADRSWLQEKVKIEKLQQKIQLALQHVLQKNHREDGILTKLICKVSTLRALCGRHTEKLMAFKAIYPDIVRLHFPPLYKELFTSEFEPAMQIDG
The depositor's hits bear a star; / = no result shown. A selection: hits, their analogues and other compounds. The true share with any hit is near 2.9%.

SMILES | MT1-MMP txn act | HEK293 NFkB inh | SF-1 act | Jurkat viability | RORA act
COC(=O)c1sc(NC(=O)c2oc3ccccc3c2C)nc1C | 2.3* | / | 58* | / | 61*
CCOC(=O)CS(=O)(=O)c1nc(-c2ccc(F)cc2)cc(C(F)(F)F)n1 | 0.5 | 14 | -33 | 34* | -61
O=C(NCc1ccccc1)c1cc(-c2ccco2)on1 | 1.4 | -3 | 22 | 3 | 24
O=C(Nc1nc(-c2cccs2)cs1)c1ccc(S(=O)(=O)N2CCCC2)cc1 | 1 | 22 | -2 | 21 | 0
CCOc1ncccc1C(=O)OCC(=O)N1CC(=O)Nc2ccccc21 | 1 | 9 | 0 | -7 | -4
COC(=O)c1ccc(Oc2cc(C)nc(-n3nc(C)cc3C)n2)cc1 | 0.5 | 37 | -51 | 100* | -37
CNC(=O)[C@]1(C)C[C@H]1[C@H](NC(=O)[C@]1(C)C[C@H]1[C@H](NC(=O)OCc1ccccc1)c1ccccc1)c1ccccc1 | 1.1 | / | / | / | /
COc1cccc(C(=O)/C=C/Nc2cc(C)ccc2O)c1 | 1.5 | -1 | 56* | 64* | 22
Cc1cccn2c(=O)c(C=NCc3ccco3)c(Nc3ccc(Cl)cc3)nc12 | 1.3 | 8 | 4 | 2 | -7
COc1ccc(OC)c2[nH]c(=O)c(CCNC(=O)c3ccc(Br)o3)cc12 | 1.1 | -6 | -9 | -6 | -17
COc1ccc(-c2cc3nc4c(c(=O)n3[nH]2)CCC4)cc1 | 1.1 | -22 | 63* | -3 | 54*
COc1ccccc1N1CCN(CC(=O)Nc2cc(C)nn2-c2nc(C)cc(C)n2)CC1 | / | 27 | 30 | / | 8
N#Cc1nc(COc2ccccc2Cl)oc1N1CCCCCC1 | 1.1 | 25 | -18 | 7 | 17
Cc1ccc(C2CC(c3ccco3)n3ncnc3N2)cc1 (stereo not drawn) | 1.1 | / | / | / | /
COc1ccccc1CNc1ncnc2c1nnn2Cc1ccccc1 | 1 | 6 | 10 | -2 | -17
Fc1cccc(NCc2cn3ccccc3n2)c1 | 1.1 | -54 | 72* | 2 | 45
CCCc1nnc(NC(=O)c2c(O)c3cccc4c3n(c2=O)CCC4)s1 | 0.9 | 13 | 0 | 5 | 4
COC(=O)[C@@]1(Cc2ccc(OC)cc2)[C@H]2c3cc(C(=O)N(C)C)n(CCN4CCNC4=O)c3C[C@H]2CN1C(=O)c1ccccc1 | 1.1 | / | / | / | /
CCc1cc2c(=O)c(-c3ccc4c(c3)OCCO4)coc2cc1OC(=O)c1ccco1 | 0.6 | 16 | 66* | -12 | 29
NC(=O)c1cc(Cc2ccccc2)sc1NC(=O)c1ccco1 | 1.5 | -40 | 140* | -9 | 80*
COc1cc(C(=O)Nc2cc(Cl)ccc2C)c(-n2cnnn2)cc1OC | 1.1 | 19 | 17 | -5 | -7
COc1ccc(OC)c2[nH]c(=O)c(CCNC(=O)CC(C)C)cc12 | 1.2 | 10 | 2 | -6 | 5
Cc1nc(N)sc1-c1csc(Nc2ccc(Cl)cn2)n1 | 1.2 | 6 | 26 | 12 | 20
CN1CCN(Cc2cc(COCc3ccccc3)c3cccnc3c2O)CC1 | 0.6 | 30 | -43 | 36* | -25
Cc1ccc(Cl)cc1N1CCN(C(=O)C2CCN(c3nnc(-n4cccc4)s3)CC2)CC1 | 0.9 | 9 | -8 | 41* | -4
SMILES | MT1-MMP txn act | HEK293 NFkB inh | SF-1 act | Jurkat viability | RORA act
O=C(Nc1ccccc1C(=O)O)c1cccc(F)c1 | 1.1 | / | / | / | /
COCCOC(=O)c1[nH]c2c(c1C)C(=O)C(C(=O)OC)C(C)C2 (stereo not drawn) | 1.4 | -28 | 47 | -8 | 56*
O=C(CCNc1cc(Cl)cc(Cl)c1)c1ccco1 | 1.1 | 1 | 8 | 0 | -3
CCOC(=O)c1sc2ccc(S(=O)(=O)N3CC(C)CC(C)C3)cc2c1N (stereo not drawn) | 1.2 | / | / | / | /
CCCCn1c(SCC(=O)c2ccccc2)nc2c1c(=O)[nH]c(=O)n2C | 1 | 16 | -15 | 2 | -17
COC(=O)CN=C1OC(=O)N2C(=O)C3=C4[C@@H](C[C@H]5C(=O)N(c6ccccc6)C(=O)[C@H]5[C@H]4[C@@]12Cc1ccccc1)[C@H]1C(=O)N(c2ccccc2)C(=O)[C@H]1[C@H]3C | 1.2 | / | / | / | /
Cc1ccc(C(=O)Nc2nc3ccccc3n2CCN2CCCC2)cc1 | 1.8 | -38 | 38 | -2 | 62*
Fc1cccc2sc(N3CCCCC3)nc12 | 1.4 | -23 | 73* | 2 | 33
COc1ccc(S(=O)(=O)N(CC(=O)NCC2CCCO2)c2ccccc2)cc1OC (stereo not drawn) | 1.1 | 16 | 7 | 10 | -1
O=C(Nc1ccc2c(c1)OCO2)c1cc(C2CC2)on1 | 1 | -39 | 49 | 8 | 60*

High-throughput results from PubChem.
